Measurements gathered from unrelated publications.
Each line is one published result; the experiments were not run side by side.
Effect on: cell growth or viability

`CC[C@H](C)[C@H](NC(=O)[C@H](CO)NC(=O)[C@H](CO)NC(=O)[C@H](Cc1ccccc1)NC(=O)CN)C(=O)N[C@@H](Cc1ccccc1)C(=O)N[C@@H](CCCCNC(=N)N)C(=O)NCC(=O)N[C@H](C(=O)N[C@@H](C)C(=O)N[C@@H](CCCCNC(=N)N)C(=O)N[C@@H](Cc1ccccc1)C(=O)N[C@@H](C)C(=O)N[C@@H](CO)C(=O)N[C@@H](CCCCNC(=N)N)C(=O)NCC(=O)N[C@@H](CC(C)C)C(=O)NCC(=O)N[C@@H](CCCCNC(=N)N)C(N)=O)C(C)C` has an IC50 of > 100 µM (HEK293; MTT).
`[C-]#[O+].[C-]#[O+].[C-]#[O+].[C-]#[O+].[C-]#[O+].[C-]#[O+].[C-]#[O+].[C-]#[O+].[C-]#[O+].[C-]#[O+].[Mn].[Mn]` gave an IC50 of 5.44 µM (HEK293; MTT; 48 h).
The IC50 of `CC(C)C[C@H](NC(=O)[C@H](CO)NC(=O)[C@H](CO)NC(=O)CNC(=O)[C@@H]1CCCN1C(=O)[C@H](Cc1ccc(O)cc1)NC(=O)[C@H](CC(C)C)NC(=O)[C@H](CO)NC(=O)[C@H](CS)NC(=O)[C@H](CC(C)C)NC(=O)[C@@H](N)CC(C)C)C(=O)O` is reported as > 100 µM (NCI-H1975; MTT; 72 h).
The IC50 of `Cc1ncsc1-c1ccc([C@H](C)NC(=O)[C@@H]2C[C@@H](O)CN2C(=O)[C@@H](c2cc(N3CCC(CN4CCC(OC5CC(Oc6cc(N7C8CCC7CN(c7cc(-c9ccccc9O)nnc7N)C8)ccn6)C5)CC4)CC3)no2)C(C)C)cc1` (some centres unmarked) is reported as 0.0529 µM (HCC515; ATP luminescence; 7 days).
`C[C@H](NC(=O)[C@H](Cc1c[nH]c2ccccc12)NC(=O)CNC(=O)[C@H](CCCNC(=N)N)NC(=O)[C@H](Cc1c[nH]c2ccccc12)NC(=O)[C@H](Cc1c[nH]c2ccccc12)NC(=O)[C@H](CO)NC(=O)[C@H](CO)NC(=O)[C@H](Cc1c[nH]c2ccccc12)NC(=O)CN)C(=O)N[C@@H](CCCCN)C(=O)N[C@@H](Cc1c[nH]c2ccccc12)C(=O)N[C@@H](C)C(=O)N[C@@H](CO)C(=O)N[C@@H](CCCCN)C(=O)NCC(=O)N[C@@H](Cc1c[nH]c2ccccc12)C(=O)NCC(=O)N[C@@H](CCCCN)C(N)=O` gave an IC50 of 34.1 µM (HEK293; MTT).
`CC[C@H](C)[C@H](NC(=O)CN)C(=O)NCC(=O)N[C@@H](C)C(=O)N[C@H](C(=O)N[C@@H](CC(C)C)C(=O)N[C@@H](CCCCN)C(=O)N[C@H](C(=O)N[C@@H](CC(C)C)C(=O)N[C@H](C(=O)N[C@H](C(=O)NCC(=O)N[C@@H](CC(C)C)C(=O)N1CCC[C@H]1C(=O)N[C@@H](C)C(=O)N[C@@H](CC(C)C)C(=O)N[C@H](C(=O)N[C@@H](CO)C(=O)N[C@@H](Cc1c[nH]c2ccccc12)C(=O)N[C@H](C(=O)N[C@@H](CCCCN)C(=O)N[C@@H](CCCNC(=N)N)C(=O)N[C@@H](CCCCN)C(=O)N[C@@H](CCCNC(=N)N)C(=O)N[C@@H](CCC(N)=O)C(=O)N[C@@H](CCC(N)=O)C(N)=O)[C@@H](C)CC)[C@@H](C)CC)[C@@H](C)O)[C@@H](C)O)C(C)C)C(C)C` has an IC50 of 4.66 µM (HEK293; MTT; 24 h).
`N.N.[Cl][Pt][Cl]` gave an IC50 of 17.6 µM (HEK293; MTT; 48 h).
`N.N.[Cl][Pt][Cl]` has an IC50 of 7.16 µM (KARPAS-422; ATP luminescence; 72 h).
